Compound activity as filed in PubChem.
SIRT5 block: SIRT5 desuccinylase inhibitors, primary screen, biochemical, fluorescence imaging, single point, set 5; inhibition, % at 15 µM; 330,000 tested, 1.1% active; AID 652115, 2013; Purified SirT5, succinyl-peptide AMC, trypsin-coupled fluorescence; in the data active means inhibition above about 15%; inconclusive means no clear call, values can overlap the other calls
Target sequence (Q9NXA8 whole entry, looked up): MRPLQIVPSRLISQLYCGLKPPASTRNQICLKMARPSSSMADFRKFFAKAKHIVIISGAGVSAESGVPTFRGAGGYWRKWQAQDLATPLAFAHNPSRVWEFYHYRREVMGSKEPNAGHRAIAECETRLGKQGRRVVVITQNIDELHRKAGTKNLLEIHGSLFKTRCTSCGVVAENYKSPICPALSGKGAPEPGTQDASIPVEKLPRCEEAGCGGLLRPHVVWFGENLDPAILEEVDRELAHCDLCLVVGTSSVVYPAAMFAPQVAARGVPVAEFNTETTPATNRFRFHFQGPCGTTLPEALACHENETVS
FN deposit inh: inhibitors of fibronectin matrix deposition, primary screen, AH1F cells, Alexa488-fibronectin fluorescence, plate reader; AH1F fibroblasts, overnight; inhibition, % at 12.6 µM; AID 743247, 2014; 350,000 tested, 0.086% active;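 active means mean inhibition across replicates of 30% or more, regardless of how many single replicates reach that level; inconclusive means mean under 30% yet at least half of replicates reach 30%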;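 further: positive control wells lacked labelled fibronectin entirely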
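Assay system: AH1F fibroblasts / Quantity: 10000 cells per well / Medium: DMEM plus 2% serum, read in PBS / Reagent: labelled fibronectin 24 nM / Dosing: single dose, pinned / Times: 1 h cell attachment, overnight exposure to compound and label / Signal: fluorescence, ex 485 nm, em 525 nm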
FGF22 binding: binders of human FGF22 protein, primary screen, FGF22 synaptogenesis inhibitor project, biophysical, thermal shift, single point | activity (Tm shift, normalised), % at 9.99 µM | Fibroblast growth factor 22 (Homo sapiens), Q9HCT0 | recombinant FGF22 thermal shift, SYPRO orange fluorescence; percent of sucrose octasulfate shift, DMSO zero | 340,000 tested, 1.5% active;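 active means mean Tm shift, scaled 0 neutral to 100 positive control, at about 1.3% or above, every replicate too, limit read from the data; inconclusive means no clear call, values can overlap the other calls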
Target sequence (Q9HCT0 whole entry, looked up): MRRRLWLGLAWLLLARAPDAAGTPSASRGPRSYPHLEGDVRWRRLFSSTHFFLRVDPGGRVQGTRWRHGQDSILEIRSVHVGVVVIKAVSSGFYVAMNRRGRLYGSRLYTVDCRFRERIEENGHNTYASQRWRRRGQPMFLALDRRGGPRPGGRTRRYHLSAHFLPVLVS
Ecoli rRNA inh: reduced GFP signal of wild-type E. coli, primary screen, bacterial rRNA inhibitor project, GFP/RFP fluorescence, OD600, single point; E. coli WT GFP vs humanized-ribosome RFP mutants, 24 h; active compounds read low; DMSO median 0, no signal -100; GFP signal change (wild-type ribosome), % (test concentration not listed); 350,000 tested, 1.6% active; AID 720706, 2013;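 active means significant combined selectivity score with lowered wild-type GFP, culture density cut under 30%, mutant RFP and density less affected; inactive means any of these conditions unmet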
C2C12 statin: suppressors of statin myotoxicity in C2C12 myotubes, primary screen, cell-based, single point, plate reader; rescue of ATP level, % at 7.49 µM; C2C12 myotubes + simvastatin, ATP luminescence, 48 h; scaled: DMSO 0, geranylgeraniol control 100; 330,000 tested, 0.78% active;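 active means mean ATP rescue above about 67%, or every replicate alone reaching that limit, limit read from the data, passing the limit was not always enough; inconclusive means no clear call, values can overlap the other calls; inactive means mean under the limit and some replicate under it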;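 further: myotubes were challenged with 10 µM simvastatin during compound exposure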
E-selectin induc: E-selectin induction in HUVECs, primary screen, imaging, HUVEC, immunofluorescence imaging, single point | P16581 | normalized: neutral wells 0, TNF-alpha wells 100 | activation, % at 7.58 µM | 260,000 tested, 0.37% active;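 active means mean E-selectin-positive cell signal at least 10% of the positive control, reached in at least 60% of replicates, without over 20% cell loss; inconclusive means no rule given, readout overlaps actives, possibly toxicity-flagged; inactive means the rest, including those meeting only one limit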
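Read-out: % PE-positive cells | Test system: HUVEC | Doses: One compound dose added by pin transfer | Buffer or medium: EGM-2 over gelatin coat | Signal: Immunofluorescence imaging | Benchmarks: TNF-alpha, DMSO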
Active calls of the source: *; ? = inconclusive; / = no result shown. Most compounds without a hit are left out; they make up all but 4% or so of the library.

SMILES	SIRT5 block	FN deposit inh	FGF22 binding	Ecoli rRNA inh	C2C12 statin	E-selectin induc
C[C@@H]1CN([C@H](C)CO)C(=O)c2c(c3ccccc3n2C)-c2ccccc2CO[C@@H]1CN(C)C(=O)c1cc(Cl)cc(Cl)c1	19*	-6	-1	0	/	2
Cc1cccn2c(=O)c(C=O)c(Sc3ncccn3)nc12	-1	-3	43*	15	/	7
Cc1ccc(-n2[nH]c(C)c(C=Nc3cc(C)ccn3)c2=O)cc1	/	-5	/	/	89*	/
CCNC(=O)C[C@H]1CC[C@H]2[C@@H](COC[C@@H](O)CN2C(=O)Nc2ccc(C(F)(F)F)cc2)O1	64*	-1	0	-54	-78	1
O=C(NC1CC1)c1cc2cc3ccccc3nc2s1	5	/	0	-21*	-16	0
O=C(CCS(=O)(=O)Cc1ccccc1)NCCc1ccccc1	3	/	43*	9	/	/
O=C1c2ccccc2NC2(CCCCC2)N1c1ccc(O)cc1	/	/	/	/	137*	/
CC1CN(S(=O)(=O)c2ccc(CN3C(=O)c4cccnc4C3=O)cc2)c2ccccc2O1 (stereo not given)	0	4	0	5	4	/
CC(C)(C)C(=O)c1c(N)[nH]c(C(=O)c2ccccc2)c1-c1ccc(Cl)cc1Cl	-4	1	0	-30*	/	/
Cn1c(-c2ccccc2)c[n+]2c1-c1ccccc1C2	-2	-10	45*	22	/	/
CO[C@H](C(=O)N(C)C[C@@H]1OCc2ccccc2-c2c(n(C)c3ccccc23)C(=O)N([C@H](C)CO)C[C@H]1C)c1ccccc1	/	5	/	0	-3	3
CC(=O)n1cc([C@H]2C=C(C(=O)N3CCCCCCC3)O[C@@H](OCc3ccc(CO)cc3)C2)c2ccccc21	3	/	0	/	/	/
CC(C)NC(=O)N(C)C[C@@H]1OCCCC[C@@H](C)Oc2ccc(NC(=O)C3CCCCC3)cc2C(=O)N([C@H](C)CO)C[C@H]1C	1	4	0	-3	/	/
CCOC(=O)[C@]12CCCC=C1N(Cc1ccccc1)C(=O)[C@H](CC(=O)NCCc1ccccc1OC)C2	-3	14	0	-21*	/	0
CS(=O)(=O)NCCNc1ccc(Cl)cc1[N+](=O)[O-]	0	-6	0	-2	/	0
Cc1ccc(SCc2[nH]nc3c2C(c2ccc(C)o2)C(C#N)=C(N)O3)cc1 (stereo not given)	0	/	0	-37*	7	/
Cc1noc(C)c1NC(=O)N(C)C[C@H]1Oc2c(NC(=O)Nc3ccc(C(F)(F)F)cc3)cccc2C(=O)N([C@@H](C)CO)C[C@@H]1C	4	/	-1	-2	12	0
CC(=O)N1CCN(CC(=O)Nc2ccc(C)c(S(=O)(=O)N(C)C)c2)CC1	-3	12	43*	13	/	/
CCOC(=O)N/N=C/c1c(F)c(F)c(F)c(F)c1F	-1	-28	44*	-8	/	/
CC(=O)Nc1cccc(-c2ccnc3c2CC(C(=O)NCc2ccncc2)O3)c1 (stereo not given)	/	-22	0	4	8	0
C=C(C)c1cccc(C(C)(C)NC(=O)Nc2ccc(OC)cc2)c1	-2	-3	43*	7	-3	0
C[C@@H]1CCCCO[C@@H](CN(C)C)[C@H](C)CN([C@@H](C)CO)C(=O)c2cc(NC(=O)NC3CCCCC3)ccc2O1	/	/	/	3	24	0
CC(=O)N(C)C[C@@H]1Oc2cc(C#CC(C)(C)O)ccc2S(=O)(=O)N([C@H](C)CO)C[C@@H]1C	1	2	0	-1	10	0
Cc1ccc(-n2ncc3c2CCCC3NC(=O)c2ccccc2N2CCOCC2)cc1C (stereo not given)	-3	6	0	-43	-6	0
Cc1noc(C)c1S(=O)(=O)Nc1ccc2c(c1)C(=O)N([C@@H](C)CO)C[C@H](C)[C@@H](CN(C)C(=O)Nc1ccc3c(c1)OCO3)O2	1	/	0	-1	-6	/
SMILES	SIRT5 block	FN deposit inh	FGF22 binding	Ecoli rRNA inh	C2C12 statin	E-selectin induc
CCOc1cccc(-c2cc(NCCc3ccccn3)n3nccc3n2)c1	/	1	43*	-5	-12	0
O=C(C[C@H]1CC[C@@H]2[C@H](COC[C@H](O)CN2C(=O)c2ccccc2F)O1)NCc1ccccc1	-3	-5	1	3	13	0
CCOc1ccc(-c2nc3n(c(=O)c2C#N)CCCS3)cc1	/	/	/	/	103*	/
N/C(=N\N=C\c1ccc(O)cc1)c1nonc1N	3	1	44*	9	/	0
CCc1ccc(S(=O)(=O)Nc2cccc(-c3ccc4nncn4n3)c2)s1	4	-18	43*	/	/	/
O=C(C[n+]1cc(-c2ccc(F)cc2)n2c1CCC2)OCc1ccccc1	/	9	/	/	/	1
COc1ccccc1NC(=O)CNc1ccc(F)c(Cl)c1	31*	2	0	-30	/	2
C[C@H]1CN([C@@H](C)CO)C(=O)Cc2cc(NC(=O)C3CCCCC3)ccc2O[C@H]1CN(C)Cc1ccc(Cl)c(Cl)c1	-1	11	0	2	22	1
CS(=O)(=O)NCCNc1cc(Cl)ccc1[N+](=O)[O-]	4	3	0	4	-4	95*
CO[C@@H]1CN(C)C(=O)c2cc(NS(C)(=O)=O)ccc2OC[C@@H](C)N(C(=O)NC(C)C)C[C@H]1C	/	/	/	0	-1	0
CNC[C@H]1Oc2ccc(NC(=O)Nc3ccc(OC)cc3)cc2C(=O)N([C@H](C)CO)C[C@H]1C	-4	/	1	-4	-3	-5
Nc1ccccc1Sc1nc2ccccc2[nH]1	0	-6	0	/	/	2
CN1C(=O)c2cc(NC(=O)C3CCCC3)ccc2OC[C@H]2O[C@H](CC(=O)NCC3CC3)CC[C@H]21	2	6	0	1	-5	1
O=C(NCc1ccc(F)cc1)C1CC(=O)N(C2CCCCC2)C1 (stereo not given)	31*	9	0	0	11	0
C=CCn1c(NCCO)nc2sc3c(c2c1=O)CCC3	/	37*	0	-4	15	/
CCOc1ccc(C(F)(F)F)cc1NC(=O)COc1ccc(C(F)(F)F)cc1[N+](=O)[O-]	/	4	/	/	-8	/
CN(C[C@H]1[C@H](c2ccccc2)[C@@H](CO)N1C(=O)C1CCC1)C(=O)c1ccccn1	16*	/	-1	2	-11	0
CC(=O)N1CCN(C(=O)c2cc(S(=O)(=O)Nc3ccc(S(C)(=O)=O)cc3)ccc2Cl)CC1	1	1	44*	17	/	-3
CC(C)CC#Cc1ccc([C@H]2[C@@H](CO)N3C(=O)CN(C(=O)Nc4ccc(F)cc4)C[C@@H]23)cc1	4	/	/	-40	/	-1
